Active and inactive are the calls of the source. No cut-off for these calls is given here.

A short description of data set [1]: Intrinsic clearance in human liver microsomes at 1 ug/ml measured per mg protein up to 60 mins by LC-MS/MS analysis. It is filed as ADME, Microsome. The note with it: microsomes, 1 h. Put shortly:
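Human liver microsomes (1.0 mg/mL protein) in 100 mM phosphate pH 7.4 with 10 mM MgCl2 and 2 mM NADPH, preincubated 10 min at 37 °C. Reaction started with compound at 1 μg/mL. Sampled at 0, 5, 15, 20, 30, 45 and 60 min and quenched in methanol with internal standard. Controls: no NADPH (negative), testosterone (positive). Analysed by LC-MS/MS, triplicate.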

For a further data set, the system named is HaCaT. Kind of data set: Cytotoxicity against immortal human HaCaT cells assessed as reduction in cell viability at 50 ug/ml after 24 hrs by CCK-8 assay. It is filed as cell-based. Put shortly:
(§1)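 HeLa 229 and HaCaT cells in DMEM with 10% FBS and 1% penicillin/streptomycin, 37 °C, 5% CO2, seeded at 5000 cells/well. Next day treated with 50 μg/mL in triplicate, with matching DMSO controls. After 24 h, CCK-8 added for 2 h; corrected absorbance read at 450 nm.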
For orientation: Tetrazolium assays rely on reduction of a dye to a coloured formazan, in cell work by metabolically active cells.

The target of data set [2] is ATP-dependent Clp protease proteolytic subunit (Escherichia coli (strain K12)) (UniProt P0A6G7). Kind of data set: Activation of recombinant Escherichia coli ClpP assessed as induction of casein degradation at 0.1 to 1 uM using FITC-labelled casein as substrate pretreated with enzyme for 30 mins followed by substrate addition and measured every 3 mins for 3 hrs in absence of AAA+ chaperone by fluorescence based tecan-plate reader assay. Put shortly: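 Recombinant C-terminal His6-tagged ClpP, expressed in a clpAPX-null E. coli strain and purified (mammalian ClpP without mitochondrial signal, codon-optimized). ClpP at 1 or 0.1 μM (E. coli), 1 μM (human, mouse) or 6 μM (chlamydial ClpP1 and ClpP2) preincubated with compound or DMSO, 30 min, 32 °C, in HEPES pH 7.6/KCl/MgCl2/DTT/glycerol buffer. 20 μM FITC-casein then added. Fluorescence (ex 490/em 525 nm) read every 3 min for 3 h. At least three runs on at least two protein preparations.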

Data set [3] deals with Chlamydia trachomatis. As to the kind of experiment: Inhibition of recombinant Chlamydia trachomatis Serovar LGV-L2 C-terminal 6xhis-tagged ClpP1/ClpP2 dimer expressed in Escherichia coli at 0.1 to 1 uM by […] fluorescent peptide assay.
For data set [4], the system named is Chlamydia trachomatis. Kind of data set: Bacteriostatic activity against Chlamydia trachomatis Serovar LGV-L2 infected in Hep2 cells assessed as reduction of inclusion size at 50 ug/ml treated at 8 hrs post infection and incubated for 16 hrs followed by compound washout and further incubated for 24 hrs by immunofluorescence staining based microscopic assay. It is filed as functional, organism-based. In a few lines:
(§2)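 Medium was then removed, wells washed three times with Hanks' balanced salt solution, and compound-free medium added; incubation continued 24 h. Read-out by IFU re-infection and anti-MOMP immunofluorescence, as in the IFU protocol.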

Data set [5] relates to Chlamydia trachomatis. As to the kind of experiment: Anti-chlamydial activity against Chlamydia trachomatis Serovar LGV-L2 infected in Hep2 cells assessed as reduction in chlamydial inclusion growth by measuring appearance of small and irregular inclusions at 12.5 ug/ml treated at 8 hrs post-infection and 24 hrs later re-infecting fresh Hep2 cells monolayer with infected cells and measured at 24 hrs post re-infection by immunofluorescence staining based microscopy analysis relative to control. In kind it is functional. The settings on record: Serovar LGV-L2, HEp-2. In a few lines:
(§3)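 HEp-2 cells in DMEM with 10% FBS, infected with C. trachomatis L2 at MOI 1. Compounds added 8 hpi in triplicate; DMSO stocks at 50 mg/mL. At 24 hpi lysates collected in sucrose storage medium, frozen at −80 °C, and used to infect fresh HEp-2 monolayers in 10-fold dilutions. After 24 h, stained with goat anti-MOMP and Alexa488 secondary. Inclusions counted in 15 fields at 20x; IFU = mean count per field corrected for dilution.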

Data set [6] concerns Chlamydia trachomatis. As to the kind of experiment: Anti-chlamydial activity against Chlamydia trachomatis Serovar LGV-L2 infected in Hep2 cells assessed as reduction in chlamydial growth by measuring decrease in inclusion forming units at 5.2 to 50 ug/ml treated at 8 hrs post-infection and 24 hrs later re-infecting fresh Hep2 cells monolayer with infected cells and measured at 24 hrs post re-infection by immunofluorescence staining based microscopy analysis. In kind it is functional, organism-based. In a few lines:
as §3

For data set [7], the system named is Chlamydia trachomatis. As to the kind of experiment: Anti-Chlamydial activity against Chlamydia trachomatis Serovar LGV-L2 infected in Hep2 cells assessed as reduction in size and number of chlamydial inclusion at 5.2 to 50 ug/ml treated at 8 hrs post-infection and 24 hrs later re-infecting fresh Hep2 cells monolayer with infected cells and measured at 24 hrs post re-infection by immunofluorescence staining based microscopy analysis. In kind it is functional, organism-based. Put shortly: as §3

Data set [8] deals with Chlamydia trachomatis. Kind of data set: Anti-chlamydial activity against Chlamydia trachomatis Serovar LGV-L2 infected in Hep2 cells assessed as reduction in chlamydial inclusion growth by measuring appearance of small and irregular inclusions at 50 to 100 ug/ml treated at 8 hrs post-infection and 24 hrs later re-infecting fresh Hep2 cells monolayer with infected cells and measured at 24 hrs post re-infection by immunofluorescence staining based microscopy analysis. It is filed as functional, organism-based. Put shortly: as §3

For data set [9], the system named is Chlamydia trachomatis. As to the kind of experiment: Anti-chlamydial activity against Chlamydia trachomatis Serovar LGV-L2 infected in Hep2 cells assessed as reduction in chlamydial inclusion growth by measuring appearance of small and irregular inclusions at 50 ug/ml treated at 8 hrs post-infection and 24 hrs later re-infecting fresh Hep2 cells monolayer with infected cells and measured at 24 hrs post re-infection by immunofluorescence staining based microscopy analysis. It is filed as functional, organism-based. In a few lines: as §3

In data set [10] the test system is Chlamydia trachomatis. Kind of data set: Anti-chlamydial activity against Chlamydia trachomatis Serovar LGV-L2 infected in Hep2 cells assessed as reduction in chlamydial inclusion yield at 50 ug/ml treated at 8 hrs post infection and incubated for 16 hrs followed by compound washout and further incubated for 48 hrs by immunofluorescence staining based microscopic assay. In kind it is functional, organism-based.

Data set [11] deals with Chlamydia trachomatis. As to the kind of experiment: Bacteriostatic activity against Chlamydia trachomatis Serovar LGV-L2 infected in Hep2 cells assessed as loss of inclusion morphology at 50 ug/ml treated at 8 hrs post infection and incubated for 16 hrs followed by compound washout and further incubated for 24 hrs by immunofluorescence staining based microscopic assay. It is filed as functional, organism-based. Put shortly:
as §2

The nature of data set [12]: Cytotoxicity against immortal human HaCaT cells assessed as reduction in cell viability at 50 ug/ml after 24 hrs by CCK-8 assay relative to control. It is filed as cell-based. The note with it: read-out: INH. In a few lines:
as §1

Sequence of ATP-dependent Clp protease proteolytic subunit (Escherichia coli (strain K12)) (P0A6G7 whole entry): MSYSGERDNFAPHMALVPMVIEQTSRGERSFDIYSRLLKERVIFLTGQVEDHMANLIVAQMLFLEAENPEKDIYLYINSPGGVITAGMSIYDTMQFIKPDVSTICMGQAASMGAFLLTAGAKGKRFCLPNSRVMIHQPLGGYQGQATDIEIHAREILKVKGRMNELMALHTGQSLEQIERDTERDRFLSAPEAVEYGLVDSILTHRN

`CC(C)(C(=O)NCCCc1ccccc1)S(=O)(=O)c1ccc(C(F)(F)F)cc1`: the microsomal intrinsic clearance in data set [1] is 113.09 µL/min. Further, in the data set on HaCaT, the Activity entry is reported as “Toxic”.

On to `CC(C)(C(=O)N1CCN(Cc2ccc(Cl)cc2)CC1)S(=O)(=O)c1ccc(C(F)(F)F)cn1`, for which the outcome in data set [2] was Active. Also, the inhibition result in the data set with Chlamydia trachomatis [3] and in the data set with Chlamydia trachomatis [10] was “inactive” in each case. The inhibition entry in the data set on Chlamydia trachomatis [4], in the data set with Chlamydia trachomatis [6], in the data set with Chlamydia trachomatis [7], with Chlamydia trachomatis [8], with Chlamydia trachomatis [9] and in the data set with Chlamydia trachomatis [11] was “Active” in each case. Also, the inhibition at 12.5 µg/mL in the data set on Chlamydia trachomatis [5] came to 60%. Further, the cytotoxicity at 24 h, 50 ug/ml in data set [12] was 50%.

The inhibition is the change of the read-out against control, counted positive when it falls.

Values taken from ChEMBL document CHEMBL4342502, “Synthesis and Antichlamydial Activity of Molecules Based on Dysregulators of Cylindrical Proteases” (J Med Chem, 2020).
